Experimental data: paper PMC12800337 (Nature Communications, 2025)
Where a SMILES comes first, the peptide text is derived from it. The star is where a group is joined. 5FAM = O=C1OC2(c3ccc(O)cc3Oc3cc(O)ccc32)c2ccc(C(=O)*)cc21; βAla = NCCC(=O)O; X1 = OB(O)C*

Legend:
[1] = tested on: S. aureus (MTCC 7443); assay: S. aureus staining, flow cytometry median fluorescence; assay type: cell-based, Staphylococcus aureus; conditions: 2 µM, PBS pH 7.4, 30 min, washed, flow cytometry median value
[2] = tested on: S. aureus; assay: Confocal imaging of stained S. aureus; assay type: cell-based, Staphylococcus aureus; conditions: confocal optical sectioning of stained S. aureus cells
Outline: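 S. aureus (MTCC 7443) incubated with fluorescein-labelled test peptide for 30 min at 37 °C, washed three times in PBS. 5 µL of cells pressed under a coverslip on a glass slide to a single cell layer. Imaged by laser-scanning confocal microscopy with optical sectioning: 40× oil objective, argon laser at 10% power, gain 900–1100 HV, offset −0.5%. Representative of 2 independent experiments.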

[3] = tested on: E. coli (MTCC 1687); assay: E. coli staining; assay type: cell-based; conditions: P2 5 μM, confocal microscope
Outline: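 E. coli and S. aureus each diluted 1:100 from secondary culture and grown to OD₆₀₀ 0.4, then mixed and pelleted at 5000 × g. Pellet incubated with fluorescein-labelled test peptide in PBS (pH 7.4) at 37 °C for 30 min. Washed twice in PBS, resuspended in 100 µL PBS, imaged by confocal microscopy (40× oil, argon laser). Representative of 2 independent experiments.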

[4] = tested on: HEK 293; assay: Mammalian cell staining, confocal microscope; assay type: cell-based, human; conditions: P2 5 µM, compared to the brightness detected on S. aureus
Outline: (§1)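 Cells at 70% confluence detached with trypsin-EDTA and seeded at 1 × 10⁵ cells/well in glass-bottom dishes, then grown for 24 h. Medium replaced with PBS containing fluorescein-labelled test peptide; incubated 30 min at 37 °C. Washed three times with PBS, given fresh medium, imaged by confocal microscopy (40× oil, argon laser at 10%). Representative of 2 independent experiments.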

[5] = tested on: A549; assay: Mammalian cell staining, confocal microscope; assay type: cell-based; conditions: P2 5 µM, compared to the brightness detected on S. aureus
Outline: as §1

[6] = Serum stability assay of peptides; assay type: in vitro ADME; conditions: human serum, fluorophore unlabeled peptides, HPLC
Outline: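 Test peptide incubated in human serum; the remaining intact peptide was monitored by HPLC to derive half-life. Mean ± SEM from 3 independent replicates.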

[7] = tested on: S. aureus; assay: Mannitol inhibition assay of Fl-P2 binding; assay type: cell-based, Staphylococcus aureus; conditions: 50 mM mannitol, P2 2 µM, flow cytometry
[8] = Stability of BA-modified proteins as lyophilized powder; assay type: physicochemical; conditions: purified protein, confirmed by deconvoluted mass

With `CSCC[C@H](NC(=O)[C@H](CCCNC(=N)N)NC(=O)[C@H](CCCNC(=N)N)NC(=O)[C@H](CCCCN)NC(=O)[C@H](C)NC(=O)[C@H](CCCNC(=N)N)NC(=O)CNC(=O)[C@@H](NC(=O)CCNC(=O)c1ccc2c(c1)C(=O)OC21c2ccc(O)cc2Oc2cc(O)ccc21)[C@@H](C)O)C(=O)N[C@@H](CSCB(O)O)C(=O)N[C@@H](Cc1ccc(O)cc1)C(=O)N[C@@H](CSCB(O)O)C(=O)N[C@@H](CCCNC(=N)N)C(=O)N[C@@H](CCCNC(=N)N)C(N)=O` [P2] ({5FAM-βAla}-TGRAKRRMC(X1)YC(X1)RR-NH2) the “S. aureus staining efficiency relative to P0 and P3” value [1] was ~ 40 fold, the “uptake in bacterial cytosol (optical sectioning)” value [2] was “uptake of P2 in bacterial cytosol” and the “staining of E. coli” value [3] was “no significant staining”. The “staining of HEK 293 cells” value [4] was “minimal staining”, the “staining of A549 cells” value [5] was “minimal staining” and the “serum half-life relative to parent UBI peptide (P0)” value [6] was “around 14 times”. The “staining ability of P2 after mannitol complexation (reduced to)” value [7] was ~ 60%.

In the case of “BSA-BA: BSA with methylene-BA at a single free thiol site”, the “stability as a lyophilized powder (in words)” value [8] is reported as “stable for over a week”.

In the case of TGRAKRRMCYNRR-NH2 [P1], the “S. aureus staining efficiency relative to P0 and P3” value [1] is reported as ~ 8 fold.

In the case of “lysozyme-BA: lysozyme with methylene-BA conjugates at Cys6 and Cys115 (major product)”, the “stability as a lyophilized powder (in words)” value [8] is reported as “stable for over a week”.
